Measured values taken from PubChem BioAssay AID1046 (PCMD, 2008).
In all, about 220,000 compounds went through this assay and about 560 (0.25%) were called active. This excerpt belongs to a sample that is enriched for actives. Values without a mark were called inactive.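 Rule for the calls: active = inhibition at or above 40%; inactive = inhibition below 40%.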

These compounds were tested against Prothrombin (Homo sapiens) (UniProt P00734) (assay: blockers of thrombin peptide substrate cleavage – biochemical, 1536-well, fluorogenic AMC substrate, counter-screen for coagulation protease inhibitor project, primary screen (AID 1046;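 note: 0% = enzyme with no compound and 100% = wells without enzyme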)). Settings: alpha-thrombin, Boc-VPR-AMC fluorogenic substrate cleavage; at 5 µM; hits give high values.
Method in brief: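 System – human alpha-thrombin protein · Reagent – Boc-VPR-AMC substrate, 15 µM final · Compound – 5 µM single dose in 0.2% DMSO · Schedule – reaction at room temperature · Technique – AMC fluorescence at 355 nm excitation and 460 nm emission · Read-out basis – % inhibition relative to enzyme controls and enzyme-free blanks · Control set – no-compound enzyme wells and no-enzyme blanks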

SMILES | inhibition
COc1ccc(S(=O)(=O)N2CCC(C(=O)OCC(=O)c3ccccc3)CC2)cc1[N+](=O)[O-] | 0.56%
CCOC(=O)C1CCN(c2c(Nc3cc(C)cc(C)c3)c(=O)c2=O)CC1 | -1.29%
Clc1ccc(CSc2nnc3c(n2)[nH]c2ccccc23)cc1 | -0.71%
CCOc1nc(NCCN2CCOCC2)nc(Nc2ccc(C)cc2)n1 | 63.7% (active)
CCN(C(=O)CSc1nnc2ccccn12)C1CCS(=O)(=O)C1 (centres undefined) | 2.43%
CCN(CC)C(=O)CC1(c2ccccc2OC)CCOC(C(C)C)C1 (centres undefined) | -1.89%
Cc1[nH]c2ccccc2c1-c1ccc(Cl)nn1 | 1.85%
CCN1CCN(C(=O)/C=C\C(=O)O)CC1 | -0.06%
O=C(Cn1cc(C(=O)c2cccs2)c2ccccc21)NCc1cccs1 | -2.66%
CS(=O)(=O)n1nc(-c2ccco2)nc1N | 1.66%
Cc1nnc(N/N=C/c2cccs2)[nH]c1=O | -0.86%
CCCN1C(=O)C(Cc2nc3ccccc3c(=O)n2-c2ccccc2)c2cc(C)ccc21 (centres undefined) | -0.44%
CCn1ncc(CNC(=O)C2(C)CC2(Br)Br)c1C (centres undefined) | -5.28%
C=CCN(C(=O)Nc1ccc2oc(C)nc2c1)c1ccccc1 | -2.2%
Cc1ccc(C)c(NC(=O)C2CCCN2C(=O)OC(C)(C)C)c1 (centres undefined) | 1.35%
Cn1sc(NC(=O)c2ccccc2)nc1=O | 3.97%
COc1ccc(NC(=O)C2=C(C)NC(=O)NC2c2ccccc2[N+](=O)[O-])cc1 (centres undefined) | -0.08%
O=C(CC1C(=O)NCCN1Cc1ccc(-c2ccccc2)cc1)NCC1CCOCC1 (centres undefined) | -6.7%
Cc1ccc(N(C(=O)Cc2cccs2)C(C(=O)NCC2CCCO2)c2ccncc2)cc1 (centres undefined) | 0.6%
Cc1noc(C)c1S(=O)(=O)N1CCCC(C(=O)Nc2nccs2)C1 (centres undefined) | -1.5%
c1ccc(-c2nc(NCc3ccco3)c3ccccc3n2)cc1 | 3.14%
COC(=O)c1cc2c(N)c(C(=O)c3ccc(Cl)cc3)sc2nc1C(OC)OC | 3.67%
COc1ccc(CC(=O)n2nc(-c3cccnc3)nc2N)cc1 | 89.7% (active)
CCOC(=O)C1(CCOC)CCN(Cc2ccc(C(=O)OC)cc2)CC1 | -3.33%
Cn1c(=O)c(=O)n(C)c2cc(S(=O)(=O)NCCN3CCN(c4ccccc4F)CC3)ccc21 | -4.5%
COC(=O)c1nc(NC(=O)c2ccc(C(C)(C)C)cc2)n[nH]1 | 58.9% (active)
CCc1nnc(NC(=O)CCC(=O)O)s1 | 8.11%
CN(C(=O)CSc1nnc(Nc2ccccc2)s1)C1CCS(=O)(=O)C1 (centres undefined) | -0.79%
Cc1nc(SCC(=O)N2CC(=O)Nc3ccccc32)c2c(C)c(C)sc2n1 | -0.55%
